YB-1 expression: inhibitors of YB-1 gene expression, primary screen, cell-based, fluorescence. actives 0.37% (n = 30,000). delta delta Cp (YB-1 minus CDIP) (concentration not given with the values). U2OS, qRT-PCR YB-1 vs CDIP delta delta Cp, 16 h; stronger effect = higher value; zero = DMSO, each unit about twofold;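 active means delta delta Cp rounded down to an integer at or above 3, about 3 SD of DMSO wells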;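 further: higher means less YB-1 transcript or more CDIP transcript relative to DMSO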
INS-1E ATP HTS: protection of INS-1E cells from cytokine death, primary screen, ATP luminescence, single point | INS-1E cytokine-induced death, 48 h; normalised: neutral wells 0, positive control 100 | actives 0.1% (n = 20,000) | protection from cytokine-induced ATP loss, % at 10 µM | AID 488910, 2010;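 active means mean replicate protection from cytokine-induced ATP loss at least 50% and at least 75% of replicates each reaching 50%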
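Assay system: INS-1E rat cells / Quantity: 8000 cells per well / Medium: RPMI without phenol red, 5% FBS / Probe or stimulus: three-cytokine cocktail (IFN-γ, TNF-α, IL-1β) / Dosing: one compound concentration, pin transfer / Timing: 48 h co-treatment, 10 min post-lysis read / Technique: CellTiter-Glo luminescence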
T cruzi intra: inhibitors of intracellular Trypanosoma cruzi, primary screen, cell-based, plate reader, single point, set 2; intracellular Trypanosoma cruzi in host cells; activity score (inhibition), % at 5.01 µM; actives 4.9% (n = 22,000); in the data active means activity score above about 55%;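 further: parasites and compound incubated about four days before reading; 0% = median of neutral control wells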
* marks the source's active call; other numbers are inactive results; u = inconclusive; x = no result shown. Many of the other results were omitted from the sample, so hits are more common in it than they were.

SMILES	YB-1 expression	INS-1E ATP HTS	T cruzi intra
COc1cc2c(c(O)c1CO)C(=O)CCC2O (centres undefined)	-0.24	x	x
C[C@@H]1CCCCO[C@@H](CN(C)Cc2ccc3c(c2)OCO3)[C@@H](C)CN([C@H](C)CO)C(=O)c2cc(NC(=O)Nc3ccc4c(c3)OCO4)ccc2O1	-0.47	-18	71*
Cc1cc(C(=O)Nc2cccc3c2O[C@H](CN(C)Cc2ccc(C(=O)Nc4ccccc4N)cc2)[C@H](C)CN([C@@H](C)CO)C3=O)n(C)n1	-0.7	60*	28
C[C@H](CO)N1C[C@H](C)[C@H](CN(C)CC2CCCCC2)Oc2ccc(NC(=O)Cn3cnnn3)cc2C1=O	-0.14	x	-15
C[C@@H]1CN([C@H](C)CO)C(=O)Cc2cc(NS(C)(=O)=O)ccc2O[C@@H]1CN(C)Cc1ccc(C(=O)Nc2ccccc2N)cc1	0.13	7	-13
C[C@H](CO)N1C[C@H](C)[C@H](CN(C)Cc2ccccc2)Oc2ncc(-c3cccc(C(F)(F)F)c3)cc2C1=O	0.14	x	u
CC(C)=CCc1cc2c(c(CC=C(C)C)c1O)O[C@H](c1ccc(O)cc1)[C@@H](O)C2=O	0.3	x	x
C[C@H](CO)N1C[C@H](C)[C@@H](CN(C)Cc2ccc(-c3ccccc3)cc2)Oc2ccc(NS(=O)(=O)c3ccc(Cl)cc3)cc2C1=O	0.048	-16	22
C[C@H]1CN([C@@H](C)CO)C(=O)Cc2cc(NC(=O)Nc3cccc4ccccc34)ccc2O[C@@H]1CN(C)Cc1ccc(-c2ccccc2)cc1	0.64	-7	58*
COc1ccc(NC(=O)N(C)C[C@@H]2Oc3ncc(-c4ccc(OC)cc4)cc3C(=O)N([C@H](C)CO)C[C@@H]2C)cc1	-0.89	x	29
Cc1ccc(S(=O)(=O)Nc2cccc3c2O[C@@H](CN(C)Cc2ccc(-c4ccccc4)cc2)[C@@H](C)CN([C@@H](C)CO)C3=O)cc1	-0.14	-67	74*
C[C@@H]1CCCCO[C@@H](CN(C)C(=O)Nc2ccc(C(F)(F)F)cc2)[C@@H](C)CN([C@H](C)CO)C(=O)c2cc(NC(=O)Nc3ccc(C(F)(F)F)cc3)ccc2O1	-0.15	-3	69*
COc1ccc(NC(=O)C2CC(=O)NC(=Nc3ccccc3)S2)cc1 (centres undefined)	-0.69	x	x
C[C@@H]1CN([C@H](C)CO)C(=O)c2cccc(N(C)C)c2O[C@H]1CN(C)S(=O)(=O)c1ccc(F)cc1	0.019	6	-3
C[C@@H]1CN([C@H](C)CO)C(=O)c2cccc(NC(=O)Nc3ccc(C(F)(F)F)cc3)c2O[C@H]1CN(C)Cc1ccc(Cl)c(Cl)c1	0.18	-36	87*
Cc1noc(C)c1S(=O)(=O)Nc1ccc2c(c1)C(=O)N([C@H](C)CO)C[C@@H](C)[C@@H](CN(C)Cc1ccc(Cl)c(Cl)c1)O2	-0.044	-8	5
C[C@@H]1CN([C@H](C)CO)C(=O)c2cccc(NC(=O)c3ccc(-c4nccs4)cc3)c2O[C@H]1CN(C)Cc1ccc(C(=O)O)cc1	-0.41	12	-10
COc1ccc(C2CC(=O)c3c(O)cc(O[C@@H]4O[C@H](CO)[C@@H](OC5OCC(O)(CO)C5O)[C@H](O)[C@H]4O)cc3O2)cc1 (some centres undefined)	-0.17	x	x
C[C@@H]1CN([C@@H](C)CO)C(=O)c2cccc(NC(=O)C3CCCCC3)c2O[C@@H]1CN(C)Cc1ccc(C(=O)Nc2ccccc2N)cc1	-0.47	47	61*
O=C1c2ccccc2-c2c(NCCc3ccccc3)c(=O)[nH]c3cccc1c23	-0.48	x	x
C[C@@H]1CN([C@H](C)CO)C(=O)c2cccc(NC(=O)c3nc4ccccc4s3)c2O[C@@H]1CN(C)S(=O)(=O)c1ccccc1	-0.17	6	9
Cc1ccc(S(=O)(=O)Nc2ccc3c(c2)C(=O)N([C@H](C)CO)C[C@@H](C)[C@@H](CN(C)Cc2ccc(-c4ccccc4)cc2)O3)cc1	0.0069	-20	30
C[C@@H]1CN([C@H](C)CO)C(=O)Cc2cc(NS(=O)(=O)c3ccc(F)cc3)ccc2O[C@@H]1CN(C)Cc1ccc(C(F)(F)F)cc1	0.34	-48	60*
C[C@H](CO)N1C[C@H](C)[C@H](CN(C)C(=O)Nc2ccc3c(c2)OCO3)Oc2ncc(-c3cccc(C(F)(F)F)c3)cc2C1=O	-0.0047	x	67*
C[C@@H]1CN([C@H](C)CO)C(=O)Cc2cc(NC(=O)CCCCCC(=O)Nc3ccccc3N)ccc2O[C@@H]1CN(C)Cc1ccc(-c2ccccc2)cc1	-0.78	5	-28
C[C@H](CO)N1C[C@H](C)[C@H](CN(C)Cc2ccccc2)Oc2ccc(NC(=O)Nc3cccc4ccccc34)cc2CC1=O	0.13	-11	40
C[C@H]1CN([C@@H](C)CO)C(=O)c2cccc(NC(=O)Nc3ccc4c(c3)OCO4)c2O[C@H]1CN(C)Cc1ccc(C(=O)Nc2ccccc2N)cc1	0.098	-13	66*
C[C@H]1CN([C@@H](C)CO)C(=O)c2cccc(NS(=O)(=O)c3ccc(Cl)cc3)c2O[C@@H]1CN(C)Cc1ccc(-c2ccccc2)cc1	-0.16	-5	36
